{
  "source": "paper PMC6500982",
  "about": "(Cancer Science, 2019)",
  "test": "Safety and tolerability",
  "type": "in vivo, human",
  "in_short": "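Patients (enrolled January 2015–February 2016) received oral test compound in four cohorts: 160, 320 or 480 mg QD, or 300 mg BID. Dosing continued until progression, unacceptable AEs or consent withdrawal. AEs were graded by CTCAE v4.0, alongside laboratory tests, vital signs and ECGs. The safety population was all patients receiving ≥1 dose.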",
  "key": {"[1]": {"conditions": "Japanese patients with B‐cell NHL and CLL"}},
  "data": [
    {"smiles": "CC#CC(=O)N1CC[C@@H](n2c(=O)n(-c3ccc(Oc4ccccc4)cc3)c3c(N)ncnc32)C1", "note": "[tirabrutinib]", "values": [
      {"measurement": "Upper respiratory tract inflammation, Any grade", "setting": "480 mg QD N = 4", "value": "0 n (%)"},
      {"measurement": "Upper respiratory tract inflammation, Grade ≥3", "setting": "480 mg QD N = 4", "value": "0 n (%)"},
      {"measurement": "Vomiting, Any grade", "setting": "480 mg QD N = 4", "value": "2 (50.0) n (%)"},
      {"measurement": "Vomiting, Grade ≥3", "setting": "480 mg QD N = 4", "value": "0 n (%)"},
      {"measurement": "Patients with DLT (grade 3 pneumonitis)", "setting": "Cohort 4 (300 mg BID), WM patient", "value": 1, "unit": "patient"},
      {"measurement": "Tolerability", "setting": "[1]", "value": "well tolerated"},
      {"measurement": "Tolerability confirmed up to (dose)", "setting": "[1]", "value": "up to 300 mg BID"},
      {"measurement": "Tolerability", "setting": "Japanese patients with B‐cell NHL and CLL, listed as Tirabrutinib", "value": "generally well tolerated"},
      {"measurement": "Serious AEs reported as study drug‐related", "setting": "Mallory‐Weiss syndrome, de novo reactivation of HBV, acute myeloid leukemia, pneumonitis (1 patient each)", "value": 4},
      {"measurement": "All AEs, Any grade", "setting": "Total (all cohorts) N = 17", "value": "17 (100.0) n (%)"},
      {"measurement": "All AEs, Grade ≥3", "setting": "Total (all cohorts) N = 17", "value": "8 (47.1) n (%)"},
      {"measurement": "Anemia, Any grade", "setting": "Total (all cohorts) N = 17", "value": "3 (17.6) n (%)"},
      {"measurement": "Anemia, Grade ≥3", "setting": "Total (all cohorts) N = 17", "value": "2 (11.8) n (%)"},
      {"measurement": "Arthralgia, Any grade", "setting": "Total (all cohorts) N = 17", "value": "3 (17.6) n (%)"},
      {"measurement": "Arthralgia, Grade ≥3", "setting": "Total (all cohorts) N = 17", "value": "0 n (%)"},
      {"measurement": "Aspartate aminotransferase increased, Any grade", "setting": "Total (all cohorts) N = 17", "value": "2 (11.8) n (%)"},
      {"measurement": "Aspartate aminotransferase increased, Grade ≥3", "setting": "Total (all cohorts) N = 17", "value": "0 n (%)"},
      {"measurement": "Constipation, Any grade", "setting": "Total (all cohorts) N = 17", "value": "3 (17.6) n (%)"},
      {"measurement": "Constipation, Grade ≥3", "setting": "Total (all cohorts) N = 17", "value": "0 n (%)"},
      {"measurement": "Cystitis, Any grade", "setting": "Total (all cohorts) N = 17", "value": "2 (11.8) n (%)"},
      {"measurement": "Cystitis, Grade ≥3", "setting": "Total (all cohorts) N = 17", "value": "0 n (%)"},
      {"measurement": "Diarrhea, Any grade", "setting": "Total (all cohorts) N = 17", "value": "3 (17.6) n (%)"},
      {"measurement": "Diarrhea, Grade ≥3", "setting": "Total (all cohorts) N = 17", "value": "0 n (%)"},
      {"measurement": "Dysgeusia, Any grade", "setting": "Total (all cohorts) N = 17", "value": "2 (11.8) n (%)"},
      {"measurement": "Dysgeusia, Grade ≥3", "setting": "Total (all cohorts) N = 17", "value": "0 n (%)"},
      {"measurement": "Gamma‐glutamyltransferase increased, Any grade", "setting": "Total (all cohorts) N = 17", "value": "2 (11.8) n (%)"},
      {"measurement": "Gamma‐glutamyltransferase increased, Grade ≥3", "setting": "Total (all cohorts) N = 17", "value": "0 n (%)"},
      {"measurement": "Headache, Any grade", "setting": "Total (all cohorts) N = 17", "value": "2 (11.8) n (%)"},
      {"measurement": "Headache, Grade ≥3", "setting": "Total (all cohorts) N = 17", "value": "0 n (%)"},
      {"measurement": "Hypokalemia, Any grade", "setting": "Total (all cohorts) N = 17", "value": "2 (11.8) n (%)"},
      {"measurement": "Hypokalemia, Grade ≥3", "setting": "Total (all cohorts) N = 17", "value": "0 n (%)"},
      {"measurement": "Hypophosphatemia, Any grade", "setting": "Total (all cohorts) N = 17", "value": "2 (11.8) n (%)"},
      {"measurement": "Hypophosphatemia, Grade ≥3", "setting": "Total (all cohorts) N = 17", "value": "1 (5.9) n (%)"},
      {"measurement": "Insomnia, Any grade", "setting": "Total (all cohorts) N = 17", "value": "3 (17.6) n (%)"},
      {"measurement": "Insomnia, Grade ≥3", "setting": "Total (all cohorts) N = 17", "value": "0 n (%)"},
      {"measurement": "Leukopenia, Any grade", "setting": "Total (all cohorts) N = 17", "value": "2 (11.8) n (%)"},
      {"measurement": "Leukopenia, Grade ≥3", "setting": "Total (all cohorts) N = 17", "value": "2 (11.8) n (%)"},
      {"measurement": "Lymphopenia, Any grade", "setting": "Total (all cohorts) N = 17", "value": "2 (11.8) n (%)"},
      {"measurement": "Lymphopenia, Grade ≥3", "setting": "Total (all cohorts) N = 17", "value": "1 (5.9) n (%)"},
      {"measurement": "Malaise, Any grade", "setting": "Total (all cohorts) N = 17", "value": "3 (17.6) n (%)"},
      {"measurement": "Malaise, Grade ≥3", "setting": "Total (all cohorts) N = 17", "value": "0 n (%)"},
      {"measurement": "Myalgia, Any grade", "setting": "Total (all cohorts) N = 17", "value": "2 (11.8) n (%)"},
      {"measurement": "Myalgia, Grade ≥3", "setting": "Total (all cohorts) N = 17", "value": "0 n (%)"},
      {"measurement": "Nasopharyngitis, Any grade", "setting": "Total (all cohorts) N = 17", "value": "2 (11.8) n (%)"},
      {"measurement": "Nasopharyngitis, Grade ≥3", "setting": "Total (all cohorts) N = 17", "value": "0 n (%)"},
      {"measurement": "Nausea, Any grade", "setting": "Total (all cohorts) N = 17", "value": "3 (17.6) n (%)"},
      {"measurement": "Nausea, Grade ≥3", "setting": "Total (all cohorts) N = 17", "value": "0 n (%)"},
      {"measurement": "Neutropenia, Any grade", "setting": "Total (all cohorts) N = 17", "value": "4 (23.5) n (%)"},
      {"measurement": "Neutropenia, Grade ≥3", "setting": "Total (all cohorts) N = 17", "value": "4 (23.5) n (%)"},
      {"measurement": "Pharyngitis, Any grade", "setting": "Total (all cohorts) N = 17", "value": "2 (11.8) n (%)"},
      {"measurement": "Pharyngitis, Grade ≥3", "setting": "Total (all cohorts) N = 17", "value": "0 n (%)"},
      {"measurement": "Pyrexia, Any grade", "setting": "Total (all cohorts) N = 17", "value": "2 (11.8) n (%)"},
      {"measurement": "Pyrexia, Grade ≥3", "setting": "Total (all cohorts) N = 17", "value": "0 n (%)"},
      {"measurement": "Rash, Any grade", "setting": "Total (all cohorts) N = 17", "value": "6 (35.3) n (%)"},
      {"measurement": "Rash, Grade ≥3", "setting": "Total (all cohorts) N = 17", "value": "0 n (%)"},
      {"measurement": "Thrombocytopenia, Any grade", "setting": "Total (all cohorts) N = 17", "value": "2 (11.8) n (%)"},
      {"measurement": "Thrombocytopenia, Grade ≥3", "setting": "Total (all cohorts) N = 17", "value": "0 n (%)"},
      {"measurement": "Upper respiratory tract inflammation, Any grade", "setting": "Total (all cohorts) N = 17", "value": "2 (11.8) n (%)"},
      {"measurement": "Upper respiratory tract inflammation, Grade ≥3", "setting": "Total (all cohorts) N = 17", "value": "0 n (%)"},
      {"measurement": "Vomiting, Any grade", "setting": "Total (all cohorts) N = 17", "value": "5 (29.4) n (%)"},
      {"measurement": "Vomiting, Grade ≥3", "setting": "Total (all cohorts) N = 17", "value": "0 n (%)"},
      {"measurement": "Tirabrutinib‐induced lymphocytosis", "setting": "all patients", "value": "no tirabrutinib‐induced lymphocytosis observed"},
      {"measurement": "Anemia, grade ≥3 (grade 3 or 4)", "setting": "all patients N = 17", "value": 11.8, "unit": "%"},
      {"measurement": "Leukopenia, grade ≥3 (grade 3 or 4)", "setting": "all patients N = 17", "value": 11.8, "unit": "%"},
      {"measurement": "Neutropenia, grade ≥3 (grade 3 or 4)", "setting": "all patients N = 17", "value": 23.5, "unit": "%"},
      {"measurement": "Patients who developed grade ≥3 AEs", "setting": "all patients N = 17", "value": 47.1, "unit": "%"},
      {"measurement": "Patients with serious AEs", "setting": "all patients N = 17", "value": 7, "unit": "patients"},
      {"measurement": "Maximum tolerated dose (MTD)", "setting": "cohorts 160, 320, 480 mg QD and 300 mg BID", "value": "not reached"}
    ]}
  ]
}
